PMC4143156 (Journal of immunology (Baltimore, Md. : 1950), 2008)
Where two headings read alike, the source gives them in different places.

Experiments:
[1] = target: Water soluble DQ2 (sDQ2), thrombin-cleaved (human); experiment: peptide dissociation followed by MALDI-TOF MS
water soluble DQ2 (sDQ2) = water soluble DQ2 (sDQ2) (Homo sapiens, UniProt P01909+P01920, A45G/A70V/D89A/E106A/E77G/E98D/H199R/L107V/N214S/P84L/P87L/T103K/T109R/T172A/T60S/V78E/V99I/Y58L/Y62S/Y69I/Y79F); assay type: binding; conditions: ratio of t1/2 without DM to t1/2 with 6 μM DM; sDQ2 complexes
[2] = target: Water soluble DR3 (sDR3), thrombin-cleaved (human); experiment: peptide dissociation followed by MALDI-TOF MS
[3] = target: HLA-DQ2 (DQA1*0501, DQB1*0201) (Homo sapiens, UniProt P01909+P01920, A45G/A70V/D89A/E106A/E77G/E98D/H199R/L107V/N214S/P84L/P87L/T103K/T109R/T172A/T60S/V78E/V99I/Y58L/Y62S/Y69I/Y79F); conditions: DQ2 affinity purified from B-LCL; ref [3],[4]; cited from earlier work
water soluble DR3 (sDR3) [4] = assay type: binding, human; conditions: pH 5, without DM
Outline: (§1)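 Incubated at 37°C, pH 5.0 citrate phosphate, ±6 μM soluble DM, with 35 μM competitor MT 65kDa 3-13; stopped with cold pH 7.2 buffer. Released peptides were quantified by MALDI-TOF MS against added isotopic indicator peptides.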

water soluble DR3 (sDR3) [5] = target: water soluble DR3 (sDR3) (Homo sapiens, UniProt P01903+P01911, A100K/A102G/A103R/A169T/F55Y/I96L/K41T/L162R/M171V/P40S/Q125H/Q178H/Q39Y/R42S/S66N/T106N/W38E/Y61H); assay type: binding; conditions: ratio of t1/2 without DM to t1/2 with 6 μM DM; sDR3 complex; listed as DR3-CLIP1
Outline: as §1

[6] = target: HLA-DQ2 (DQA1*0501, DQB1*0201) (human (endogenous in B-LCL)); experiment: affinity purification with mass spectrometry
[7] = target: HLA-DQ2 (DQA1*0501, DQB1*0201) (human (endogenous in B-LCL)); experiment: affinity purification with mass spectrometry; remark: listed apart in the source
[8] = target: HLA-DR3 (DRA1*0101, DRB1*0301) (human (endogenous in B-LCL)); experiment: affinity purification with mass spectrometry

## CLIP1 M91P released peptide of sDQ2-CLIP1 M91P
[1]
  t1/2 of DM-mediated dissociation (6 μM DM): 8.9 h
  t1/2 of spontaneous dissociation: 93.6 h

## RDSGPVSKARMATPLLMQAGAGSLVPR [CLIP1 M91A]
Water soluble DQ2 (sDQ2)
  DM-mediated increase in dissociation: 19x

## RDSGPVSKPRMATPLLMQAGAGSLVPR [CLIP1 M91P]
Water soluble DQ2 (sDQ2)
  DM-mediated increase in dissociation: 11x

## CLIP1 released peptide of sDQ2-CLIP1 and sDR3-CLIP1
[2]
  t1/2 of DM-mediated dissociation (6 μM DM): 0.25 h
  t1/2 of spontaneous dissociation: 61.5 h
[1]
  t1/2 of DM-mediated dissociation (6 μM DM): 9 h
  t1/2 of spontaneous dissociation: 144 h

## RDSGMATPLLMQALPM GALGAGSLVPR [CLIP2]
Water soluble DQ2 (sDQ2)
  DM-mediated increase in dissociation: 28x
[3]
  IC50 values/affinity for DQ2 compared to conventional CLIP (CLIP1) peptides: lower

## RDSGPVSKMRMATPLLMQAGAGSLVPR [CLIP1]
Water soluble DR3 (sDR3) [4]
  Faster spontaneous release from DR3 compared to CLIP1 and CLIP2 from sDQ2: 2 fold
Water soluble DR3 (sDR3) [5]
  DM-mediated increase in dissociation: 246x
Water soluble DQ2 (sDQ2)
  DM-mediated increase in dissociation: 16x

## CLIP2 released peptide of sDQ2-CLIP2
[1]
  t1/2 of DM-mediated dissociation (6 μM DM): 5 h
  t1/2 of spontaneous dissociation: 142 h

## CLIP1 M91A released peptide of sDQ2-CLIP1 M91A
[1]
  t1/2 of DM-mediated dissociation (6 μM DM): 0.7 h
  t1/2 of spontaneous dissociation: 13.1 h

B1: Ii93-109 (peptide)
peptide: MATPLLMQALPMGALPQ
[6]
  pmol of peptide eluted from 50 μg of affinity-purified class II: 3.8 pmol

B2: Ii93-108 (peptide)
peptide: MATPLLMQALPMGALP
[7]
  pmol of peptide eluted from 50 μg of affinity-purified class II: 159 pmol
[6]
  pmol of peptide eluted from 50 μg of affinity-purified class II: 156 pmol

B3: Ii81-103 (peptide)
peptide: LPKPPKPVSKMRMATPLLMQALP
[7]
  pmol of peptide eluted from 50 μg of affinity-purified class II: 79.5 pmol
[6]
  pmol of peptide eluted from 50 μg of affinity-purified class II: 71.1 pmol

B4: Ii81-104 (peptide)
peptide: LPKPPKPVSKMRMATPLLMQALPM
[8]
  pmol of peptide eluted from 50 μg of affinity-purified class II: 42.4 pmol

B5: Ii82-103 (peptide)
peptide: PKPPKPVSKMRMATPLLMQALP
[8]
  pmol of peptide eluted from 50 μg of affinity-purified class II: 113 pmol
[7]
  pmol of peptide eluted from 50 μg of affinity-purified class II: 16.5 pmol
[6]
  pmol of peptide eluted from 50 μg of affinity-purified class II: 36.8 pmol

B6: Ii81-101 (peptide)
peptide: LPKPPKPVSKMRMATPLLMQA
[8]
  pmol of peptide eluted from 50 μg of affinity-purified class II: 106 pmol
[7]
  pmol of peptide eluted from 50 μg of affinity-purified class II: 31.5 pmol
[6]
  pmol of peptide eluted from 50 μg of affinity-purified class II: 88.4 pmol
